Results as given in article PMC4238911 (Cancer chemotherapy and pharmacology, 2011).
Where two headings read alike, the source gives them in different places.

Legend:
[1] = target: TrkB (Homo sapiens, UniProt Q16620); format: cell-based
[2] = system: refractory high-risk neuroblastoma; assay: Tumor response; format: in vivo, human
How it was run: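 Children received the oral test compound BID, 5 of 7 days, in 28-day cycles at 25–120 mg/M2/dose (3 + 3 escalation). Response was assessed after cycles 1, 2, 4 and 8, then every 4th cycle. Scoring used NANT criteria (modified International Neuroblastoma Response Criteria), with RECIST for measurable CT/MRI tumor and Curie score for MIBG lesions.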

[3] = system: JAK2-mutated (JAK2^V617F) myelofibrosis; settings: 22 patients; cited from earlier work
[4] = previous trials; cited from earlier work
[5] = system: Trk kinase domain; settings: cited from earlier work
[6] = clinical; settings: human, in vivo, po
[7] = Plasma pharmacokinetics of lestaurtinib; settings: human, po
[8] = subjects of N = 46, all dose levels
[9] = the other subject with mixed response, complete marrow response

Sequence of TrkB (Q16620 32-822, species assumed): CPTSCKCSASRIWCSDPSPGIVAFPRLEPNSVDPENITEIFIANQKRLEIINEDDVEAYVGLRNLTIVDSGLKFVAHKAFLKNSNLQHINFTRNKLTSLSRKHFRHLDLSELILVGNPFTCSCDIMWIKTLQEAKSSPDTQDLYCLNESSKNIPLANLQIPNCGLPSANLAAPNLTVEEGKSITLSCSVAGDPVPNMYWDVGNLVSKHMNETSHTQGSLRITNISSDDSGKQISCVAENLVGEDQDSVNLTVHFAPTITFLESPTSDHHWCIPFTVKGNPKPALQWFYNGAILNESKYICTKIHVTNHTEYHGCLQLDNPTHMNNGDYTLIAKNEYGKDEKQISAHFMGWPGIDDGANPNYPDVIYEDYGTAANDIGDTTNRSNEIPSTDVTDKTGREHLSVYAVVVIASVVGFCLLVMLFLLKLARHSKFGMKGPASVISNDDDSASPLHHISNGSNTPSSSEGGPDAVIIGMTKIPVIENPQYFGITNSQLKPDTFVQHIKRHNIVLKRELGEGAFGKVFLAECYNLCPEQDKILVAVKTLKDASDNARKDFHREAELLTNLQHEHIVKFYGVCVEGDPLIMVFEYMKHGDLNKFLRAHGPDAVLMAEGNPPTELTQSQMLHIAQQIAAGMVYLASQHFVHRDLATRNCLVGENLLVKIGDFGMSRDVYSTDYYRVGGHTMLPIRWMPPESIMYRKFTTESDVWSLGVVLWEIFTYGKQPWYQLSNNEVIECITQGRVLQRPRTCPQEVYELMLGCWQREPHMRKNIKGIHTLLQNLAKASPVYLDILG

For C[C@]12O[C@H](C[C@]1(O)CO)n1c3ccccc3c3c4c(c5c6ccccc6n2c5c31)CNC4=O [lestaurtinib, Lestaurtinib], the “Plasma inhibition of phospho-TrkB activity” value ([1]; 1 h post-dosing, 120 mg/M^2) was “uniform inhibition”, the “Inhibition of phosphorylation of TrkB by immunoblotting” value ([1]; plasma 1 h after lestaurtinib, days 5 and 26, all ten dose levels, 31 subjects) was “evident only in cells exposed to plasma from subjects treated at dose levels ≥ 6” and the “Sustained suppression of TrkB phosphorylation” value ([1]; pre-drug/trough plasma samples, twice daily dosing) was “not evident”. The “Duration of prolonged control of disease, median” value ([2]; 10 of 26 subjects at doses ≥ 70 mg/M^2/dose BID, range 5–28) was 10 cycles, the “Response/SD > 5 months” value ([2]; dose level 1–3, of total subjects at these dose levels) was 0/9 (total subjects at dose levels 1–3) and the “Response/SD > 5 months” value ([2]; dose level 4–5 (2 SD)) was 2/22 (2 SD). For the same compound, the “Response/SD > 5 months” value ([2]; dose level 5a–8 (2 PR, 2 Mixed, 4 SD)) was 8/16 (2 PR, 2 Mixed, 4 SD), the “Subjects who maintained a response or SD for at least 5 cycles” value ([2]; dose levels > 5, 10 of 26 subjects) was 38.5% and the “Patients who maintained a response or SD” value ([2]; dose levels ≥ 5a, 8/16) was 50%. For the same compound, the “Duration of maintained response or SD, median” value ([2]; dose levels ≥ 5a, 8/16 patients) was 10 months, the “Subjects with prolonged control of disease” value ([2]; doses ≥ 70 mg/M^2/dose BID, 10 of 26 subjects) was 38.5% and the “Duration of prolonged stable disease, median” value ([2]; nine subjects at dose levels ≥ 5) was 6 cycles. For the same compound, the “Marrow tumor content after treatment” value ([2]; one subject with prolonged stable disease, decreased from 75) was 2%, the “Urine catecholamine response: reduction in HVA” value ([2]; second subject with PR) was 15% and the “Urine catecholamine response: reduction in VMA” value ([2]; second subject with PR) was 44%. The “Duration of prolonged stable disease, median” value ([2]; six subjects, range 5–13) was 7 cycles, the “Number of treatment courses prior to PD: ≥17 months” value ([2]; subjects of 46) was 3/46 and the “Number of treatment courses prior to PD: 11–16 months” value ([2]; subjects of 46, one of 3 stopped therapy after 13 cycles due to toxicity) was 3 ^b/46. The “Number of treatment courses prior to PD: 4–10 months” value ([2]; subjects of 46, one of 11 stopped therapy after 5 cycles due to toxicity) was 11 ^a/46, the “Best overall response: Mixed” value [2, 8] was 3/46 and the “Best overall response: PR” value [2, 8] was 2/46. The “Best overall response: Progressive disease” value [2, 8] was 21/46, the “Best overall response: Stable disease” value [2, 8] was 20/46 and the “Urine catecholamines: reduction in HVA” value [2, 9] was 15%. The “Urine catecholamines: reduction in VMA” value [2, 9] was 45%, the “Median duration of response” value [3] was 14 months and the Overall response rate [3] was 27%. The “Patients with grade 1/2 elevated LFTs possibly related to lestaurtinib” value [4] was no more than 30%, the “Concentration that competitively inhibits ATP binding to the Trk kinase domain” value [5] was “nanomolar concentrations” and the AUC(0-t) ([6]; 25 mg/m2) was 29500 ng·h/mL. It also gave a Tmax ([6]; 25 mg/m2) of 1.5 h, a half-life ([6]; 25 mg/m2) of 10.5 ± 3.6 h and an AUC(0-t) ([6]; 35 mg/m2) of 37500 ng·h/mL. The Cmax ([6]; 35 mg/m2) was 3390 ng/mL, the Tmax ([6]; 35 mg/m2) was 2 h and the half-life ([6]; 35 mg/m2) was 7 h. The Cmax ([6]; 45 mg/m2) was 3060 ng/mL, the half-life ([6]; 45 mg/m2) was 4.5 ± 1.2 h and the AUC(0-t) ([6]; 55 mg/m2) was 34900 ng·h/mL. The Tmax ([6]; 55 mg/m2) was 1 h, the half-life ([6]; 55 mg/m2) was 6 ± 3.4 h and the AUC(0-inf) ([6]; 62.5 mg/m2) was 28900 ng·h/mL. The Cmax ([6]; 62.5 mg/m2) was 4500 ng/mL, the half-life ([6]; 62.5 mg/m2) was 4.3 ± 0.9 h and the Tmax ([6]; 70 mg/m2) was 1 h. The half-life ([6]; 70 mg/m2) was 3.6 ± 1.4 h, the AUC(0-inf) ([6]; 77.5 mg/m2) was 54800 ng·h/mL and the AUC(0-t) ([6]; 77.5 mg/m2) was 47500 ng·h/mL. It also gave a half-life ([6]; 77.5 mg/m2) of 8.2 h, an AUC(0-t) ([6]; 85 mg/m2) of 15500 ng·h/mL and a half-life ([6]; 85 mg/m2) of 3.9 h. For the same compound, the AUC(0-inf) ([6]; 92.5 mg/m2) was 51500 ng·h/mL, the half-life ([6]; 92.5 mg/m2) was 4.3 h and the Cmax ([6]; 120 mg/m2) was 3510 ng/mL. It also gave a half-life ([6]; 120 mg/m2) of 7.9 h, a Tmax [7] of 1 to 2 h and an AUC(0-inf) ([7]; 25 mg/m2) of 39500 ng·h/mL. The Cmax ([7]; 25 mg/m2) was 2400 ng/mL, the AUC(0-inf) ([7]; 35 mg/m2) was 41300 ng·h/mL and the AUC(0-inf) ([7]; 45 mg/m2) was 16400 ng·h/mL. It also gave an AUC(0-t) ([7]; 45 mg/m2) of 15900 ng·h/mL, a Tmax ([7]; 45 mg/m2) of 1 h and an AUC(0-inf) ([7]; 55 mg/m2) of 40800 ng·h/mL. For the same compound, the Cmax ([7]; 55 mg/m2) was 4900 ng/mL, the AUC(0-t) ([7]; 62.5 mg/m2) was 26600 ng·h/mL and the Tmax ([7]; 62.5 mg/m2) was 1 h. For the same compound, the AUC(0-inf) ([7]; 70 mg/m2) was 15800 ng·h/mL, the AUC(0-t) ([7]; 70 mg/m2) was 15000 ng·h/mL and the Cmax ([7]; 70 mg/m2) was 3810 ng/mL. The Cmax ([7]; 77.5 mg/m2) was 3680 ng/mL, the Tmax ([7]; 77.5 mg/m2) was 2 h and the AUC(0-inf) ([7]; 85 mg/m2) was 15600 ng·h/mL. For the same compound, the Cmax ([7]; 85 mg/m2) was 3460 ng/mL, the Tmax ([7]; 85 mg/m2) was 1 h and the AUC(0-t) ([7]; 92.5 mg/m2) was 37100 ng·h/mL. For the same compound, the Cmax ([7]; 92.5 mg/m2) was 8740 ng/mL, the Tmax ([7]; 92.5 mg/m2) was 1 h and the AUC(0-inf) ([7]; 120 mg/m2) was 39500 ng·h/mL. The AUC(0-t) ([7]; 120 mg/m2) was 34900 ng·h/mL, the Tmax ([7]; 120 mg/m2) was 1.5 h and the “Subjects with transaminase elevation grade 3/4 or dose limiting” value (5 subjects, all dose levels) was 11%. The MTD (10 dose levels, 25–120 mg/M^2/dose BID) was “no MTD was defined”, the “Subjects with transaminase elevation grade 1/2” value (30 subjects, all dose levels) was 64% and the “Subjects with reversible pancreatitis (grade 2)” value (after prolonged treatment at higher dose levels) was 3 subjects. The “Hematologic DLTs” value (all dose levels) was “no hematologic DLTs identified”, the “# subjects with DLT during course 1” value (dose level 4, 55 mg/M^2/dose BID, 7 subjects entered) was 7 (1) and the “# subjects with DLT during course 1” value (dose level 5, 70 mg/M^2/dose BID, 10 subjects entered) was 10 (2). For the same compound, the “# subjects with DLT during course 1” value (dose level 8, 120 mg/M^2/dose BID, 6 subjects entered) was 6 (1) and the “Subjects who came off study for toxicity” value (of 47 enrolled) was “three”.
